Test results published in ChEMBL document CHEMBL4028911, “Discovery of a Small-Molecule Bromodomain-Containing Protein 4 (BRD4) Inhibitor That Induces AMP-Activated Protein Kinase-Modulated Autophagy-Associated Cell Death in Breast Cancer” (J Med Chem, 2017).
Active and inactive are the calls of the source. No cut-off for these calls is given here.

Tests used:
[1] = biological target: T1, Bromodomain-containing protein 4 (Homo sapiens, UniProt O60885); experiment: Inhibition of BRD4 in human MCF7 cells assessed as downregulation of c-Myc expression at 1.5 uM measured up to 36 hrs by Western blot analysis; type: cell-based
Procedure, shortened: (§1)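 MCF-7 (1.5 μM) or MDA-MB-231 (3 μM) cells treated for indicated times. Adherent and floating cells lysed in RIPA with 1 mM PMSF. Equal protein run on 10-15% SDS-PAGE, blotted to PVDF, blocked in milk or BSA, HRP/ECL detection. β-actin loading control.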

[2] = biological target: T1, Bromodomain-containing protein 4; experiment: Inhibition of His/thioredoxin-tagged human recombinant BRD4 bromodomain-1 (43 to 166 residues) expressed in Escherichia coli BL21 Star (DE3) pre-incubated for 30 mins followed by biotinylated histone peptide H4 addition measured after 30 mins by AlphaScreen assay
[3] = biological target: T1, Bromodomain-containing protein 4; experiment: Inhibition of BRD4 in human MDA-MB-231 cells assessed as downregulation of mTOR phosphorylation at ser244 at 3 uM measured up to 36 hrs by Western blot analysis; type: cell-based; procedure, shortened: as §1
MDA-MB-231 [4] = experiment: Induction of autophagy in human MDA-MB-231 cells assessed as LC3 lipidation at 3 uM in presence of ATG5 siRNA by Western blot analysis; type: functional, cell-based
MDA-MB-231 [5] = experiment: Effect on AKT expression in human MDA-MB-231 cells at 3 uM measured up to 36 hrs by Western blot analysis; type: ADME, cell-based; details: mda-mb-231, 36 h
Procedure, shortened: (§2)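 MCF-7 (1.5 µM) or MDA-MB-231 (3 µM) cells treated for indicated times. Adherent and floating cells lysed in RIPA with 1 mM PMSF, 4°C for 1 h. Equal protein run on 10-15% SDS-PAGE, transferred to PVDF, blocked with milk or BSA, probed with primary then HRP secondary antibodies, ECL detection; β-actin as loading control.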

MDA-MB-231 [6] = experiment: Induction of autophagy in GFP-LC3 fused human MDA-MB-231 cells assessed as increase in LC3 puncta at 3 uM by fluorescence microscopy; type: functional, cell-based
Procedure, shortened: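 MCF-7 or MDA-MB-231 cells transfected with eGFP-LC3 plasmid, then treated with 1.5 or 3 µM respectively for 24 h. LC3 puncta viewed by fluorescence microscopy.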

MCF7 [7] = experiment: Induction of autophagy in human MCF7 cells assessed as increase in LC3-2 expression at 1.5 uM by Western blot analysis; type: functional, cell-based; details: TDE = time-dependent effect; procedure, shortened: as §2
[8] = biological target: T1, Bromodomain-containing protein 4; experiment: Inhibition of BRD4 in human MDA-MB-231 cells assessed as reduction in ULK1 protein expression at 3 uM up to 36 hrs by Western blot analysis; type: cell-based; procedure, shortened: as §1
Mus musculus [9] = experiment: In vivo inhibition of c-Myc expression in BALB/c mouse xenografted with human MCF7 cells at 100 mg/kg, ig administered once a day for 24 days by Western blot analysis; type: functional, organism-based
Procedure, shortened: (§3)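 Tumor tissues excised from MCF-7 or MDA-MB-231 xenograft mice were lysed and analysed by western blot for BRD4, c-Myc, LC3 and cleaved caspase-3.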

Mus musculus [10] = experiment: Induction of LC3 accumulation in BALB/c mouse xenografted with human MCF7 cells at 100 mg/kg, ig administered once a day for 24 days by Western blot analysis; type: functional, organism-based; procedure, shortened: as §3
MCF7 [11] = experiment: Induction of autophagy in human MCF7 cells assessed as increase in LC3B puncta at 1.5 uM after 24 hrs by DAPI-staining based immunocytochemistry; type: functional, cell-based
Procedure, shortened: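 MCF-7 cells treated with 1.5 µM for 24 h and blocked with 1.5% goat serum in PBS. Incubated overnight at 4°C with anti-LC3B (1:200) in PBS/1% BSA, then FITC secondary for 1 h at room temperature. Nuclei counterstained with DAPI; LC3B puncta imaged.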

[12] = biological target: T1, Bromodomain-containing protein 4; experiment: Inhibition of BRD4 in human MDA-MB-231 cells assessed as increase in ULK1 phosphorylation at ser317 at 3 uM up to 36 hrs by Western blot analysis; type: cell-based; procedure, shortened: as §1
[13] = biological target: Bromodomain-containing protein 3 (Homo sapiens, UniProt Q15059); experiment: Inhibition of recombinant human N-terminal GST-tagged BRD3 bromodomain-2 (306 to 417 residues) expressed in Escherichia coli expression system after 120 mins by TR-FRET assay
Procedure, shortened: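 TR-FRET bromodomain binding. Recombinant BRD domain, BET ligand and test agent in 20 μl assay buffer with 1% DMSO final. Incubated 120 min at room temperature. Blank lacks BET ligand.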

[14] = biological target: T1, Bromodomain-containing protein 4; experiment: Inhibition of BRD4 in human MCF7 cells assessed as increase in ATG13 phosphorylation at ser318 at 1.5 uM up to 36 hrs by Western blot analysis; type: cell-based; procedure, shortened: as §1
[15] = biological target: T1, Bromodomain-containing protein 4; experiment: Inhibition of BRD4 in human MDA-MB-231 cells assessed as reduction in FIP200 protein expression at 3 uM up to 36 hrs by Western blot analysis; type: cell-based; procedure, shortened: as §1
[16] = biological target: T1, Bromodomain-containing protein 4; experiment: Inhibition of BRD4 in human MDA-MB-231 cells assessed as downregulation of AKT phosphorylation at thr308 at 3 uM measured up to 36 hrs by Western blot analysis; type: cell-based; procedure, shortened: as §1
MCF7 [17] = experiment: Induction of autophagy in human MCF7 cells assessed as upregulation of beclin1 expression at 1.5 uM measured up to 36 hrs by Western blot analysis; type: functional, cell-based; procedure, shortened: as §2
Homo sapiens = species on record: Homo sapiens; experiment: Effect on p53 interaction with AMPK in human MDA-MB-231 cells at 3 uM by co-immunoprecipitation assay; type: cell-based
Procedure, shortened: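 Cells left untreated or treated, then lysed in RIPA (40 mM Tris-HCl pH 7.5, 150 mM NaCl, 0.5% NP-40, protease inhibitors, 5% glycerol, 10 mM NaF). Lysates incubated overnight at 4°C with BRD4 or p53 antibodies plus protein A/G beads, washed 3 times, resolved on 10% SDS-PAGE. Blots probed for p53 and AMPKα; inputs checked for BRD4, p53 and AMPKα.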

[18] = biological target: T1, Bromodomain-containing protein 4; experiment: Inhibition of BRD4 in human MDA-MB-231 cells assessed as induction of AMPKalpha phosphorylation at thr172 at 3 uM measured up to 36 hrs by Western blot analysis; type: cell-based; procedure, shortened: as §1
MDA-MB-231 [19] = experiment: Antitumor activity against human MDA-MB-231 cells xenografted in ig dosed nude BALB/c mouse assessed as tumor growth inhibition administered once a day for 27 days measured every 3 days relative to control; type: functional, organism-based
Procedure, shortened: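 Female BALB/c nude mice, 6-8 weeks, 20-22 g, injected subcutaneously with 5×10^6 MCF-7 or MDA-MB-231 cells. At 100 mm³ tumor volume (V = L×W²/2), split into four groups: 25, 50 or 100 mg/kg intragastric once daily for 24 or 27 days, or vehicle. Tumor volume and body weight measured every 3 days; tumors excised and weighed at end. MCF-7 n=7, MDA-MB-231 n=6 per group.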

[20] = biological target: T1, Bromodomain-containing protein 4; experiment: Inhibition of BRD4 in human MCF7 cells assessed as reduction in FIP200 protein expression at 1.5 uM up to 36 hrs by Western blot analysis; type: cell-based; procedure, shortened: as §1

Sequence of Bromodomain-containing protein 3 (Q15059 whole entry, the tested form may be a part): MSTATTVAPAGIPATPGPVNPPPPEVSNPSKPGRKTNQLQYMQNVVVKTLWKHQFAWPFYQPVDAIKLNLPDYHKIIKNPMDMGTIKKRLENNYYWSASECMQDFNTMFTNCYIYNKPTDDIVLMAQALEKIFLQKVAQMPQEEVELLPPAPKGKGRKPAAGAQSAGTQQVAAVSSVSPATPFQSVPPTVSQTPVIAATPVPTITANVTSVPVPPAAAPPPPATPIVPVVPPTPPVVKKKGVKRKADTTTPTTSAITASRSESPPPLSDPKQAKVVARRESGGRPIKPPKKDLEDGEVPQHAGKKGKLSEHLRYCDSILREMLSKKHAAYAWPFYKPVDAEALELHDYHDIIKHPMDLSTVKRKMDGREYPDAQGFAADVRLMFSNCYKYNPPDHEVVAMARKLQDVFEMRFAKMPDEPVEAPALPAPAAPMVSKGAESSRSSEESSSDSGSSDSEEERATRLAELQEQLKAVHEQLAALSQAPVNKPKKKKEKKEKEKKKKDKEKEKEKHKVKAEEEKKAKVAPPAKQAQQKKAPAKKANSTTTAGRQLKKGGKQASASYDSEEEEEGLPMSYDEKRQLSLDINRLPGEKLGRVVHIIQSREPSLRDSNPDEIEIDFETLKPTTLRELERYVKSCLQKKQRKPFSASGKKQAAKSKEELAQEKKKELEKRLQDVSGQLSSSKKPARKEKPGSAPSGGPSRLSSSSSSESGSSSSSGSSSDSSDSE

Structure (SMILES): Cc1cc(-c2nc3sc4c(c3c(=O)[nH]2)CCN(C)C4)cc(C)c1O
- inhibition [1]: Active
- IC50 [2]: 430 nM
- inhibition [3]: Active
- Activity (MDA-MB-231 [4]): inactive
- Activity (MDA-MB-231 [5]): Non-Toxic
- Activity (MDA-MB-231 [6]): Active
- Activity (MCF7 [7]): Tde
- inhibition [8]: Active
- Activity (Mus musculus [9]): Active
- Activity (Mus musculus [10]): Active
- Activity (MCF7 [11]): Active
- inhibition [12]: Active
- IC50 [13]: > 100000 nM
- inhibition [14]: Active
- inhibition [15]: Active
- inhibition [16]: Active
- Activity (MCF7 [17]): Active
- Activity (Homo sapiens): inactive
- inhibition [18]: Active
- TGI (MDA-MB-231 [19]): Dose-dependent effect
- inhibition [20]: Active
